Measured values from ChEMBL document CHEMBL3784943, “Structure based medicinal chemistry-driven strategy to design substituted dihydropyrimidines as potential antileishmanial agents” (Eur J Med Chem, 2016).
Converted amounts (≈) assume the structure as drawn.

Experiments:
Leishmania major = assay: Antileishmanial activity against Leishmania major promastigotes after 72 hrs by Neubauer chamber counting; format: functional, organism-based
Leishmania donovani = assay: Antileishmanial activity against Leishmania donovani promastigotes after 72 hrs by Neubauer chamber counting; format: functional, organism-based
In short: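 Clinical isolate promastigotes grown at 24 °C in medium 199 with 10% fetal bovine serum, HEPES, sodium bicarbonate, penicillin and streptomycin. Cultures harvested after 6–7 days, washed three times in PBS, resuspended at 2 × 10^6 cells/mL and exposed to serial compound dilutions for 72 h at 24 °C with shaking. Amphotericin B positive control, DMSO negative control. Run in triplicate; IC50 from live-cell counts.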

[1] = Leishmania donovani, 72 h, read-out: IC50

| SMILES | IC50 (Leishmania major) [µg/mL] | IC50 (Leishmania donovani) | IC50 (Leishmania donovani; [1]) [µg/mL] |
| --- | --- | --- | --- |
| COc1cc(C2NC(=O)NC(C)=C2C(C)=O)ccc1O (configuration not stated) | 0.71 (≈ 2.57 µM) |  |  |
| CC1=C(C(=O)/C=C/c2ccc(O)cc2)C(c2ccccc2)NC(=O)N1C (configuration not stated) | 0.59 (≈ 1.69 µM) | Not Active |  |
| CC1=C(C(=O)Nc2ccc(C(=O)/C=C/c3ccc(O)cc3)cc2)C(c2ccc(C)cc2)NC(=S)N1 (configuration not stated) | 0.53 (≈ 1.1 µM) | Not Active |  |
| CC(=O)C1=C(C)NC(=S)NC1c1ccccc1 (configuration not stated) | 0.78 (≈ 3.17 µM) |  |  |
| CC1=C(C(=O)Nc2ccc(C(=O)/C=C/c3cccc([N+](=O)[O-])c3)cc2)C(c2ccc(C)cc2)NC(=S)N1 (configuration not stated) | 0.65 (≈ 1.27 µM) | Not Active |  |
| CC(=O)C1=C(C)NC(=O)NC1c1ccccc1 (configuration not stated) | 0.61 (≈ 2.65 µM) |  |  |
| CC(=O)C1=C(CNc2ccc(C(=O)/C=C/c3ccc(N(C)C)cc3)cc2)N(C)C(=O)NC1c1ccccc1 (configuration not stated) | 0.71 (≈ 1.4 µM) | Not Active |  |
| CC(=O)C1=C(CNc2ccc(C(=O)/C=C/c3ccc(Cl)cc3)cc2)N(C)C(=O)NC1c1ccccc1 (configuration not stated) | 0.53 (≈ 1.06 µM) |  | 4.4 (≈ 8.8 µM) |
| CC(=O)C1=C(CNc2ccc(C(=O)/C=C/c3ccc(O)cc3)cc2)N(C)C(=O)NC1c1ccccc1 (configuration not stated) | 0.51 (≈ 1.06 µM) |  | 7.5 (≈ 15.6 µM) |
| CC(=O)C1=C(C)NC(=O)NC1c1cccc(C)c1 (configuration not stated) | 0.89 (≈ 3.64 µM) |  |  |
| CC1=C(C(=O)Nc2ccc(C(=O)/C=C/c3ccc(O)cc3)cc2)C(c2cccc(O)c2)NC(=S)N1 (configuration not stated) | 0.51 (≈ 1.05 µM) |  | 5.58 (≈ 11.5 µM) |
| COCC1=C(C(=O)OC)C(c2cccc([N+](=O)[O-])c2)NC(=O)N1 (configuration not stated) | 0.95 (≈ 2.96 µM) |  |  |
| CC1=C(C(=O)/C=C/c2ccc(Cl)cc2)C(c2ccccc2)NC(=O)N1C (configuration not stated) | 0.63 (≈ 1.72 µM) | Not Active |  |
| CC1=C(C(=O)Nc2ccc(C(=O)/C=C/c3cccc([N+](=O)[O-])c3)cc2)C(c2cccc(O)c2)NC(=S)N1 (configuration not stated) | 0.58 (≈ 1.13 µM) | Not Active |  |
| CC(=O)C1=C(C)NC(=O)NC1c1cccc([N+](=O)[O-])c1 (configuration not stated) | 0.67 (≈ 2.43 µM) |  |  |
| CCOC(=O)C1=C(C)NC(=S)NC1c1cccc(O)c1 (configuration not stated) [MONASTROL] | 0.65 (≈ 2.22 µM) |  |  |
| CC1=C(C(=O)/C=C/c2cccc([N+](=O)[O-])c2)C(c2ccccc2)NC(=O)N1C (configuration not stated) | 0.73 (≈ 1.93 µM) | Not Active |  |
| CCOC(=O)C1=C(C)NC(=O)NC1c1ccccc1 (configuration not stated) | 0.99 (≈ 3.8 µM) |  |  |
| CC(=O)C1=C(CNc2ccc(C(=O)/C=C/c3cccc([N+](=O)[O-])c3)cc2)N(C)C(=O)NC1c1ccccc1 (configuration not stated) | 0.67 (≈ 1.31 µM) |  | > 100 |
| CC(=O)C1=C(C)N(C)C(=O)NC1c1ccccc1 (configuration not stated) | 0.63 (≈ 2.58 µM) |  |  |
| CC(=O)C1=C(CNc2ccc(C3=NNC(c4ccc(O)cc4)C3)cc2)N(C)C(=O)NC1c1ccccc1 (configuration not stated) | 0.47 (≈ 0.948 µM) |  | 1.5 (≈ 3.03 µM) |
| CC(=O)C1=C(CNc2ccc(C(=O)/C=C/c3ccccc3)cc2)N(C)C(=O)NC1c1ccccc1 (configuration not stated) | 0.54 (≈ 1.16 µM) |  | > 100 |
| CCOC(=O)C1=C(C)NC(=S)NC1c1ccc(C)cc1 (configuration not stated) | 0.63 (≈ 2.17 µM) |  |  |
| COc1ccc(C2NC(=O)NC(C)=C2C(C)=O)cc1 (configuration not stated) | 0.69 (≈ 2.65 µM) |  |  |
